Rows were chosen to be rich in hits. Some 4.5% of all compounds tested hit in one or more screens of this group.
GPR7 antag: human neuropeptides B/W receptor 1 antagonism | hit rate 1.1% among 290,000 | GPR7-expressing cells, fluorescence antagonist assay | inhibition, % at 4.4 µM; in the data active = inhibition above about 16%, passing the limit was not always enough;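 also: cells stimulated with the agonist NPW; 0% = agonist with vehicle and 100% = vehicle without agonist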
Target sequence (P48145 whole entry, looked up): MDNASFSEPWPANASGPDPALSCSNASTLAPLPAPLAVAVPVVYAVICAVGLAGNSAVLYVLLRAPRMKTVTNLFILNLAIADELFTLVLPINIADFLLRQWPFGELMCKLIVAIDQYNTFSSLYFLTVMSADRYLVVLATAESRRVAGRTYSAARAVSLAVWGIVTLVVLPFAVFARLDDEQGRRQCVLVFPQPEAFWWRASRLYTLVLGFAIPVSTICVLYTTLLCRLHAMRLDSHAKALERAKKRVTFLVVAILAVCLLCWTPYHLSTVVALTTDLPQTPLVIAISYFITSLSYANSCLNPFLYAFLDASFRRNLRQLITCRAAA
CHO parental Ca: counter-screen for OX1R antagonists: effect in parental CHO cells. AID 463079. hit rate 0.63% among 330,000. inhibition, % at 5.6 µM. parental CHO-K1, ATP-induced calcium, Fluo-8 fluorescence;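 active = inhibition above that plate's mean sample inhibition plus 3 SD, cut at about 26% in these data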;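 also: 0% = ATP-challenged DMSO wells and 100% = DMSO wells without ATP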
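Measured by: calcium-sensitive Fluo-8 fluorescence / Test system: CHO parental line / Controls: ATP-challenged DMSO wells low, unchallenged DMSO wells high / Measure: % inhibition / Compound: single nominal dose of 5.6 µM per compound / Replicates: single well per compound, no replicates / Reagent: ATP as calcium-mobilizing challenge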
OX1R antag-1: OX1R (human) antagonism; OX1R-expressing cells, FRET antagonist read-out; inhibition, % at 6.6 µM; hit rate 1.8% among 330,000; AID 485270; in the data active = inhibition mostly above about 38%, no sharp cut-off; inactive = mostly below about 40%;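 also: 0% = agonist challenge alone and 100% = reference antagonist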
TAAR1 agonist: agonists of human TAAR1; Q96RJ0; CHO RD-HGA16 TAAR1, Fluo-8 calcium fluorescence; vehicle wells 0%, saturating PEA agonist 100%; activation, % at 3 µM; hit rate 0.99% among 360,000;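 active = activation above the mean activation of all test compounds in the run plus 3 SD, cut at about 38% in these data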
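Assay system: CHO-derived RD-HGA16 cells with stable Gα16 and human TAAR1; timing: 17-24 h seeding, 75 min 37 °C dye, 30 min RT; read-out: % activation from peak over basal fluorescence ratio, DMSO-to-PEA scaled; measured by: kinetic Fluo-8 calcium fluorescence; benchmarks: low control DMSO, high control PEA (EC100); doses: 3 µM single concentration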
TAAR1 antag: antagonists of human TAAR1; CHO RD-HGA16 TAAR1, Fluo-8 calcium fluorescence, antagonist; hit rate 1.5% among 360,000; inhibition, % at 3 µM; Q96RJ0; AID 624466;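 active = inhibition above a per-plate cutoff, the mean inhibition of test compounds on that plate plus 3 SD, cut at about 49% in these data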;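 also: 0% = DMSO plus EC80 beta-PEA response and 100% = DMSO alone without agonist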
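Test system: CHO RD-HGA16 cells bearing hTAAR1 | Reagent: β-PEA, EC80 | Compound dosing: 3 µM, single point | Schedule: Dye loading 75 min at 37 °C, then 30 min room temperature | Signal: Calcium fluorescence with Fluo-8 | Evaluation: Percent inhibition of PEA-evoked calcium signal, max/basal emission ratio | Control set: DMSO-only wells and EC80 β-PEA-stimulated wells | Repeats: Singlicate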
OX1R antag-2: antagonists of human orexin 1 receptor | O43613 | CHO/OX1R cells, Fluo-8 calcium fluorescence, orexin A | inhibition, % at 5 µM | hit rate 0.43% among 330,000;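 active = inhibition above its plate's threshold, mean inhibition of all tested compounds on the plate plus 3 SD, cut at about 37% in these data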;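 also: 0% = orexin A challenge wells and 100% = SB-334867-A antagonist wells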
OX1R HTRF conf: confirmation of human orexin 1 receptor antagonists, HTRF format | shares compounds with OX1R antag-1 | OX1R-expressing cells, HTRF antagonist assay | inhibition, % at 6.6 µM | hit rate 49% among 1,800 | AID 492964; in the data active = inhibition above about 55%;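 also: CHO cells expressing OX1R stimulated with orexin A at about EC80; 0% = agonist challenge alone and 100% = reference antagonist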
CHO-K1 HTRF cnt: counter-screen: parental CHO-K1 HTRF response. shares compounds with OX1R antag-1. parental CHO-K1 cells, HTRF counterscreen. inhibition, % at 6.6 µM. hit rate 48% among 1,800. AID 493232; in the data active = inhibition above about 17%;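 also: 0% = agonist challenge with vehicle and 100% = vehicle alone without agonist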
An asterisk follows results filed as active; ! = a repeat was not active.

Results for CCS(=O)(=O)N1CCN(C(=O)c2ccc3nc(C)c(N(C)C(=O)CCc4ccccc4)n3c2)CC1 ?
TAAR1 agonist: 2.8; TAAR1 antag: -3.9

Results for CCC(=O)Nc1ccc2oc(-c3ccccc3Br)nc2c1 ?
GPR7 antag: 6.3; CHO parental Ca: 5.2; OX1R antag-1: 84.3*; TAAR1 agonist: 25.6; TAAR1 antag: 2.3; OX1R antag-2: 22.9; OX1R HTRF conf: 51.0; CHO-K1 HTRF cnt: 0.2

Results for COc1ccccc1CNC(=O)c1cccc(S(=O)(=O)N2CCN(C)CC2)c1 ?
GPR7 antag: -13.4; CHO parental Ca: 4.1; OX1R antag-1: 9.8; TAAR1 agonist: 1.1; TAAR1 antag: -8.1; OX1R antag-2: -44.7

Results for CNC(=O)c1cc2c(=O)n3cc(C)ccc3nc2n(C(C)C)c1=N ?
GPR7 antag: -10.2; CHO parental Ca: 6.5; OX1R antag-1: 144.9*; TAAR1 agonist: -0.3; TAAR1 antag: 2.4; OX1R antag-2: -21.5; OX1R HTRF conf: 52.2; CHO-K1 HTRF cnt: 71.0*

How did O=C1NC(=S)N/C1=C/c1cccc([N+](=O)[O-])c1 do in these assays?
GPR7 antag: 1.4; CHO parental Ca: -11.3; OX1R antag-1: 93.5*; TAAR1 agonist: 5.7; TAAR1 antag: 4.5; OX1R antag-2: -4.9; OX1R HTRF conf: 31.3; CHO-K1 HTRF cnt: 39.6*

Results for O=C(Cc1ccc(NC(=O)C2CCN(C(=O)C3CCCCC3)CC2)cc1)Nc1cccc(C(=O)N2CCCCC2)c1 ?
TAAR1 agonist: 0.2; TAAR1 antag: -13.8

How did Cc1cc(C)c[n+](-c2nc3ccccc3nc2C(=C=[N-])C#N)c1 do in these assays?
GPR7 antag: -9.1; CHO parental Ca: -0.1; OX1R antag-1: 84.2*!; TAAR1 agonist: 1.1; TAAR1 antag: -1.9; OX1R antag-2: 3.0; OX1R HTRF conf: 31.9; CHO-K1 HTRF cnt: 32.8*

How did O=C(NCc1ccccc1)c1cc(C2CCCCN2C(=O)c2ccc(Cl)cc2)on1 (stereo not drawn) do in these assays?
TAAR1 agonist: -1.4; TAAR1 antag: -11.8

Results for CCN1CCc2c(C#N)c(N3CCOCC3)nc(NCc3ccccc3)c2C1 ?
GPR7 antag: -12.4; TAAR1 agonist: 9.9; TAAR1 antag: 1.7

How did C/C(=N/NC(=O)CN1CCN(Cc2ccccc2)CC1)c1ccc([N+](=O)[O-])cc1 do in these assays?
GPR7 antag: -9.5; CHO parental Ca: -10.3; OX1R antag-1: 76.9*; TAAR1 agonist: -0.7; TAAR1 antag: -13.9; OX1R antag-2: -13.0; OX1R HTRF conf: 39.3; CHO-K1 HTRF cnt: 28.5*

Results for O=C(NCc1ccco1)C1CCCN(c2nnc(-n3cccc3)s2)C1 (stereo not drawn) ?
GPR7 antag: -5.9; CHO parental Ca: -13.3; OX1R antag-1: 15.9; TAAR1 agonist: -0.4; TAAR1 antag: -19.4; OX1R antag-2: -26.9

How did Cc1cc(SCc2cccc([N+](=O)[O-])c2)nc(=O)[nH]1 do in these assays?
GPR7 antag: 4.8; CHO parental Ca: 22.2; OX1R antag-1: 21.0; TAAR1 agonist: 0.0; TAAR1 antag: -29.7; OX1R antag-2: -7.5

What do the screens show for `CCn1c(C)[n+](CCOC(C)=O)c2cc(Cl)c(Cl)cc21`?
GPR7 antag: -5.5; CHO parental Ca: 3.5; OX1R antag-1: 87.6*; TAAR1 agonist: -0.3; TAAR1 antag: -5.2; OX1R antag-2: -8.6; OX1R HTRF conf: 24.4; CHO-K1 HTRF cnt: 4.8

Results for O=C(N/N=C/c1cccc([N+](=O)[O-])c1)c1cnccn1 ?
GPR7 antag: 1.2; CHO parental Ca: -2.2; OX1R antag-1: 106.3*; TAAR1 agonist: 1.2; TAAR1 antag: -6.8; OX1R antag-2: 8.9; OX1R HTRF conf: 42.8; CHO-K1 HTRF cnt: 61.0*

How did COc1ccc2oc(=O)c(C(=O)NCc3cccnc3)cc2c1 do in these assays?
GPR7 antag: -11.4; CHO parental Ca: -21.0; OX1R antag-1: 82.6*; TAAR1 agonist: 3.6; TAAR1 antag: -5.2; OX1R antag-2: -24.4; OX1R HTRF conf: 35.0; CHO-K1 HTRF cnt: 40.0*

Assay outcomes as filed in PubChem BioAssay.
